Test results as given in PMC3313494 (Journal of the American Chemical Society, 2012).
Ends that are not written are not given here.

Columns and labels:
sirtuins = assay: Turnover of biotin-NAD as NAD alternate substrate; type: biochemical; details: 6-biotin-17-NAD; Supplemental Figure S12
monoamine oxidases = details: used in the treatment of clinical depression; cited from earlier work
Sir2Tm = Sir2Tm (Thermotoga maritima, UniProt Q9WYW0); assay: HPLC deacetylation assay, Sir2Tm; type: biochemical, bacterial; details: pH 8.0, 37°C
Outline: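 Enzyme addition at 37°C started the reaction; Sir2Tm was refolded from inclusion bodies, ~90% pure. Aliquots at 0, 5, 10, 20 min were acid-quenched, urea-treated, ultrafiltered and resolved by C18 reverse-phase HPLC; integrated peak areas gave rate constants.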

SIRT1 = molecular target: T1, SIRT1 (Homo sapiens, UniProt Q96EB6); assay: HPLC deacetylation assay, SIRT1; type: biochemical; details: 0.07 μM (1U) SIRT1, 500 μM NAD, peptide 0–500 μM, pH 8.0, 37°C, 0–20 min, at least duplicate
T1 sequence (Q96EB6 1-747): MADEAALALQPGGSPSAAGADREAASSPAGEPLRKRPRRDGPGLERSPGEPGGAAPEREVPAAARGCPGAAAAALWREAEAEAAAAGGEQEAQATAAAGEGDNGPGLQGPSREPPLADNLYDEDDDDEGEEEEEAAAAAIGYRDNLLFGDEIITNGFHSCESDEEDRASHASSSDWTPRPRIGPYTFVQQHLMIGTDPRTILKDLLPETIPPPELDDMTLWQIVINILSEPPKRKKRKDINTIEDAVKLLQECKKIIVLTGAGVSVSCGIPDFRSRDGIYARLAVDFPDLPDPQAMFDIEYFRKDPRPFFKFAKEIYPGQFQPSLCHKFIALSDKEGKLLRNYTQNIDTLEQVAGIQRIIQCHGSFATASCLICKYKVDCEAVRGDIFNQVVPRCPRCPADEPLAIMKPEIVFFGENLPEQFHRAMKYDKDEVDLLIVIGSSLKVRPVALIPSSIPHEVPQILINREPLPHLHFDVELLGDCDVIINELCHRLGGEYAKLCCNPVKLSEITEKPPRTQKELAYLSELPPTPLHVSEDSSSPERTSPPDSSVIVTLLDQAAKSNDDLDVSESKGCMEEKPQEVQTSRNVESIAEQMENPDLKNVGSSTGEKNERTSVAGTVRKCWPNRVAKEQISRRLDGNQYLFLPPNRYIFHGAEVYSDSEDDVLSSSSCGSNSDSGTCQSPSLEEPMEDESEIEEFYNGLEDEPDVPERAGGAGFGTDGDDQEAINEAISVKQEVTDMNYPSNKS

Sequence of Sir2Tm (Q9WYW0 whole entry): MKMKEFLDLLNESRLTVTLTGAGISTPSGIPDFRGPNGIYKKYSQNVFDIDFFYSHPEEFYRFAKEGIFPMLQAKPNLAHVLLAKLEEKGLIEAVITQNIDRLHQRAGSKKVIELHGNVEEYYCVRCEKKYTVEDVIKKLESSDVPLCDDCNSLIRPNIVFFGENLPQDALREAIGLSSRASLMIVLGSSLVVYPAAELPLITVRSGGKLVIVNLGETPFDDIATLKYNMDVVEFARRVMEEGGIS

In the case of 6-biotin-17-NAD, the “use as NAD alternate substrate by sirtuins” value (sirtuins) is reported as “can be turned over by sirtuins as an NAD alternate substrate”.

For `NNCCc1ccccc1` [phenethylhydrazine], the monoamine oxidase inhibition (monoamine oxidases) is given as “well-established inhibitor of monoamine oxidases”.

In the case of “K382KAc: corresponding natural acetylated substrate, p53 (372–389) peptide containing acetyl-lysine at 382 (KKGQSTSRHKK(Ac)LMFKTEG; UniProt P04637 372-389, looked up, fragment)”, the “deacetylation rate (apparent kcat)” value (Sir2Tm; 0.3–0.15 μM Sir2Tm, 500 μM NAD, peptide 0–500 μM, 0–20 min, HPLC, at least duplicate) is reported as 0.18 ± 0.025 s⁻¹, the Km (Sir2Tm; steady-state kinetics, Sir2Tm, 0.5 mM NAD, p53 (372–389) peptides) is reported as 71.8 ± 24.5 µM and the “deacetylation rate (apparent kcat)” value (SIRT1) is reported as 0.205 ± 0.012 s⁻¹.
